# In ChEMBL document CHEMBL2331165, “Semisynthesis and myocardial activity of thaliporphine N-homologues” (2013):
# Activity calls are given as the source filed them. No cut-off for these calls is given here.
# Columns and labels:
# [1] = Myocardial activity in Wistar-Kyoto rat right atrium exposed to electrical stimulation driven at 2 Hz assessed as muscle contraction at 30 uM relative to untreated control; type: functional, Muscle tissue
# [2] = Myocardial activity in Wistar-Kyoto rat left atrium exposed to electrical stimulation driven at 2 Hz assessed as muscle contraction at 3 uM relative to untreated control; type: functional, Muscle tissue
# Summary of the method: (§1)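 Left atrial and right ventricular strips from male Wistar-Kyoto rats, electrically driven, in Tyrode's solution gassed with CO2−O2 (1:19) at 36 ± 0.2 °C. Optimal preload 0.5−1.0 g for maximal developed tension. Contraction recorded by force displacement transducer and expressed as % of the pre-treatment control. Means from four to five experiments.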
# Heart [3] = test: Myocardial activity in Wistar-Kyoto rat heart assessed as heart rate level at 3 uM relative to untreated control; type: functional
# Summary of the method: (§2)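 Right atria from male Wistar-Kyoto rat hearts in an organ bath of Tyrode's solution gassed with CO2−O2 (1:19) at 36 ± 0.2 °C. Spontaneous beating rate recorded and expressed as % of the pre-treatment control. Means from four to five experiments.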
# [4] = Myocardial activity in Wistar-Kyoto rat right atrium exposed to electrical stimulation driven at 2 Hz assessed as muscle contraction at 10 uM relative to untreated control; type: functional, Muscle tissue
# [5] = Myocardial activity in Wistar-Kyoto rat right ventricle exposed to electrical stimulation driven at 2 Hz assessed as muscle contraction at 3 uM relative to untreated control; type: functional, Muscle tissue; summary of the method: as §1
# [6] = Myocardial activity in Wistar-Kyoto rat right ventricle exposed to electrical stimulation driven at 2 Hz assessed as muscle contraction at 30 uM relative to untreated control; type: functional, Muscle tissue; summary of the method: as §1
# [7] = Myocardial activity in Wistar-Kyoto rat left atrium exposed to electrical stimulation driven at 2 Hz assessed as muscle contraction at 10 uM relative to untreated control; type: functional, Muscle tissue; summary of the method: as §1
# [8] = Myocardial activity in Wistar-Kyoto rat left atrium exposed to electrical stimulation driven at 2 Hz assessed as muscle contraction at 30 uM relative to untreated control; type: functional, Muscle tissue; summary of the method: as §1
# [9] = Myocardial activity in Wistar-Kyoto rat right atrium exposed to electrical stimulation driven at 2 Hz assessed as muscle contraction at 3 uM relative to untreated control; type: functional, Muscle tissue
# Heart [10] = test: Myocardial activity in Wistar-Kyoto rat heart assessed as heart rate level at 10 uM relative to untreated control; type: functional; summary of the method: as §2
# [11] = Myocardial activity in Wistar-Kyoto rat right ventricle exposed to electrical stimulation driven at 2 Hz assessed as muscle contraction at 10 uM relative to untreated control; type: functional, Muscle tissue; summary of the method: as §1
# Heart [12] = test: Myocardial activity in Wistar-Kyoto rat heart assessed as heart rate level at 30 uM relative to untreated control; type: functional; summary of the method: as §2
# Rattus norvegicus [13] = species on record: Rattus norvegicus; test: Positive inotropic effect in Wistar-Kyoto rat left atrium exposed to electrical stimulation driven at 2 Hz assessed as muscle contraction at 3 to 30 uM in presence of 3 uM atenolol relative to untreated control; type: functional, tissue-based; details: Cardiac atrium
# Rattus norvegicus [14] = species on record: Rattus norvegicus; test: Positive inotropic effect in Wistar-Kyoto rat left atrium exposed to electrical stimulation driven at 2 Hz assessed as muscle contraction at 3 to 30 uM in presence of 1 uM prazosin relative to untreated control; type: functional, tissue-based; details: Cardiac atrium
# Rattus norvegicus [15] = species on record: Rattus norvegicus; test: Positive inotropic effect in Wistar-Kyoto rat left atrium exposed to electrical stimulation driven at 2 Hz assessed as muscle contraction at 3 to 30 uM in presence of 1 uM verapamil relative to untreated control; type: functional, tissue-based; details: Cardiac atrium
SMILES,Activity [1] [%],Activity [2] [%],Activity (Heart [3]) [%],Activity [4] [%],Activity [5] [%],Activity [6] [%],Activity [7] [%],Activity [8] [%],Activity [9] [%],Activity (Heart [10]) [%],Activity [11] [%],Activity (Heart [12]) [%],Activity (Rattus norvegicus [13]),Activity (Rattus norvegicus [14]),Activity (Rattus norvegicus [15])
CCCN1CCc2cc(OC)c(O)c3c2[C@H]1Cc1cc(OC)c(OC)cc1-3,141,101,88,131,100,96,105,99,121,79,100,68,,,
CCN1CCc2cc(OC)c(O)c3c2[C@@H]1Cc1cc(OC)c(OC)cc1-3,162,105,97,127,100,111,122,131,93,97,108,84,,,
COc1cc2c(cc1OC)-c1c(O)c(OC)cc3c1[C@H](C2)N(C)CC3,180,110,92,140,125,163,180,243,104,86,154,82,Active,Active,Active
CCCN1CCc2cc(OC)c(O)c3c2[C@@H]1Cc1cc(OC)c(OC)cc1-3,103,99,91,103,95,75,90,74,103,80,85,61,,,
COc1cc2c(cc1OC)-c1c(O)c(OC)cc3c1[C@@H](C2)N(C)CC3,129,106,92,121,93,72,103,100,106,85,80,69,,,
COc1cc2c(cc1OC)-c1c(O)c(OC)cc3c1[C@@H](C2)NCC3,105,103,100,103,108,120,104,105,101,96,111,79,,,
COc1cc2c(cc1OC)-c1c(O)c(OC)cc3c1[C@H](C2)NCC3,117,94,91,99,102,90,93,89,99,78,96,61,,,
